According to PMC10600558 (Molecular Imaging and Radionuclide Therapy, 2023):

Legend:
[1] = system: neuroendocrine tumors (NETs); conditions: NETTER-1 trial; cited from earlier work
[2] = Toxicity and side effects according to CTCAE v5.0; format: in vivo, patients
Summary of the method: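 Patients were treated as inpatients with amino-acid renal protection and ondansetron premedication. Vital signs were recorded every 60 min for 5 h, and complaints were tracked for 24 h. Adverse events were graded by CTCAE v5.0 three months after each cycle. Haematological, renal and liver values before versus after the last cycle were compared by Wilcoxon rank sum test and reported as mean ± standard deviation, with p<0.05 taken as significant.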

[3] = system: metastatic neuroendocrine tumors (NETs); assay: Response evaluation by [^68Ga]Ga-DOTATATE PET/CT and RECIST 1.1; format: in vivo, patients; conditions: [^68Ga]Ga-DOTATATE PET/CT three months after treatment, n=9 evaluated
Summary of the method: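 Treatment was 100-120 kBq/kg given intravenously over 5 min. Response was read on [68Ga]Ga-DOTATATE PET/contrast-enhanced CT within 4 weeks before and 12-16 weeks after treatment, repeated 12-18 weeks after each cycle until progression or death, and scored by RECIST 1.1 on the ceCT. PFS ran from the first administration and was estimated by Kaplan-Meier. Response comparisons used chi-square, with p<0.05 taken as significant.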

[4] = In vitro stability of [^225Ac]Ac-DOTATATE in saline; format: physicochemical; conditions: 37 °C, up to 5 h, n=3, slight decrease in stability after 5 h
[5] = Excretion from the kidneys after injection; format: in vivo; conditions: 24 h after injection, 9 patients, mean ± SD, relative to injected activity
Summary of the method: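 Patients received 100-120 kBq/kg of the test radioligand as a slow intravenous injection over 5 min, with arginine/lysine kidney protection. The amount excreted in urine was quantified against standard samples prepared at the time of injection. The excretion rate was expressed relative to injected activity and reported as mean ± standard deviation.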

NET = conditions: recent study of the same group; cited from earlier work
[6] = In vivo stability in patients' blood and urine samples; conditions: RP-HPLC
Summary of the method: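 Samples came from the first 3 patients: blood at 0-10 min and urine up to 3 h post-injection. Blood was precipitated with acetonitrile (1:1) and centrifuged for 5 min at 14,680 rpm, and the supernatant was diluted 1:1 with water. Urine was diluted with water, filtered and analysed immediately. Both went to RP-HPLC, and fractions were gamma-counted (440 keV, [213Bi]) at least 20 h later and plotted by tube number.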

[7] = [^68Ga]Ga-DOTATATE uptake of parotid glands; format: in vivo, patients; conditions: [^68Ga]Ga-DOTATATE PET/CT
Summary of the method: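 Parotid SUVmax was read on [68Ga]Ga-DOTATATE PET/CT at baseline and after cycles of treatment. Pre/post values were compared by Wilcoxon rank sum test and reported as mean ± standard deviation, with p<0.05 taken as significant.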

[8] = CTCAE v5.0, 8 patients analysed, n=1 (grade 2, after 3 cycles)

Substance	estimated median progression-free survival (PFS) [1] [months]	hematotoxicity rate [2, 8] [%]	nephrotoxicity rate [2, 8] [%]	grade 3-4 toxicities ([2]; CTCAE v5.0, mean activity 8.2±0.6 MBq per cycle, 1-3 cycles)	lymphocyte count ([2]; all patients, p<0.05)	acute side effects during the injection ([2]; nausea or vomiting, slow injection over 5 min, 100-120 kBq/kg)	xerostomia ([2]; patient complaints)	progressive disease ([3]; n=1) [%]	partial response (PR) ([3]; n=4) [%]	RP-HPLC profile of saline incubation samples [4]	mean excretion rate from the kidneys [5] [%]	disease control rate (NET) [%]	time stable in vivo (urine and blood samples) ([6]; first 3 patients, blood 0-10 min, urine up to 3 h after injection) [h]	time remained stable in urine ([6]; patient urine samples up to 3 h after injection)	mean parotid SUVmax after two cycles ([7]; n=6, baseline 2.98±0.96, p=0.73)	mean parotid SUVmax after the first cycle ([7]; n=9, baseline 2.98±0.96, p=0.93)
[^177Lu]Lu-DOTATATE	40															
[^225Ac]Ac-DOTATATE		12.5	12.5	No grade 3-4 toxicities	transient decrease	did not observe any acute side effects	did not complain of xerostomia	11	44.4	single radioactivity peak	56±9.7	79.8	≥ 3	up to 3 h	2.48±0.59	2.07±0.93
